Test results from ChEMBL document CHEMBL1137227, “Identification of a selective inverse agonist for the orphan nuclear receptor estrogen-related receptor alpha” (J Med Chem, 2004).
Values joined by “and” are separate entries in the source; they are usually repeats but may differ in a detail not shown here. Equal values may be shown once.

Experiments:
[1] = biological target: T1, Steroid hormone receptor ERR1 (Homo sapiens, UniProt P11474); experiment: (§1) Inhibition of estrogen-related receptor alpha Gal4 activity
T1 sequence (P11474 whole entry): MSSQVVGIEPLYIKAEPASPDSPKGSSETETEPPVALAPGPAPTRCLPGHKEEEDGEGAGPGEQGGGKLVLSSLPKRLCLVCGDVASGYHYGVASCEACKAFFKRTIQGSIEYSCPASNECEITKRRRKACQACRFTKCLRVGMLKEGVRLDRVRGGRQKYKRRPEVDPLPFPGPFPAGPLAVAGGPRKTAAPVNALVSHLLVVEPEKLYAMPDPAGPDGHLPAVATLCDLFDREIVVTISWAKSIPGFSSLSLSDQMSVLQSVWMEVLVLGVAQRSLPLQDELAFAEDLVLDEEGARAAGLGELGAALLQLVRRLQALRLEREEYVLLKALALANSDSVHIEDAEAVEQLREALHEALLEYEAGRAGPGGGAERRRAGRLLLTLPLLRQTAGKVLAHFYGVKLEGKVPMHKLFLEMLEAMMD

[2] = biological target: T2, Steroid hormone receptor ERR1 (Homo sapiens) (UniProt P11474); experiment: Percent inhibition of estrogen-related receptor alpha Gal4 activity at 10 uM
T2 sequence (whole entry): T1 sequence (P11474 whole entry)
Procedure, shortened: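 Gal4-ERRα cell-based cotransfection assay with compound tested at a single concentration of 10 μM. Activity expressed as percent inhibition of ERRα-driven Gal4 signal.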

[3] = biological target: T1, Steroid hormone receptor ERR1; experiment: Inhibition of estrogen-related receptor alpha Gal4 activity; not active
Procedure, shortened: (§2)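 Cell-based cotransfection assay in Gal4-ERRα format. IC50 fitted by nonlinear regression to 10-dose titration curves and averaged over at least two experiments. Standard error of the mean typically under 30% per experiment. NA means not active under assay conditions.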

[4] = biological target: T1, Steroid hormone receptor ERR1; experiment: Inhibition of estrogen-related receptor alpha in FP assay
[5] = biological target: T1, Steroid hormone receptor ERR1; experiment: as §1; procedure, shortened: as §2; remark: listed apart in the source

| IC50 [1] | inhibition [2] | IC50 [3] | IC50 [4] [nM] | IC50 [5] [nM] | Structure (SMILES) |
| --- | --- | --- | --- | --- | --- |
| 2000 nM | 74% | – | – | – | COc1cc(/C=C(\C#N)C(=O)Nc2nnc(-c3ccc(N(C)C)cc3)s2)ccc1OCCOc1c(C)cccc1C |
| – | – | Not Active | – | – | CCc1nnc(NC(=O)/C(C#N)=C/c2ccc(OCc3cc(C(F)(F)F)ccc3C(F)(F)F)c(OC)c2)s1 |
| – | – | – | 1400 | 2300 | CCC1=NN2C/C(=C/c3ccc(OCCOc4c(C)cccc4C)c(OC)c3)C(=O)N=C2S1 |
| – | – | Not Active | – | – | COc1cc(/C=C(\C#N)C(=O)Nc2nccs2)ccc1OCCOc1c(C)cccc1C |
| 1700 nM | 104% | – | – | – | COc1cc(/C=C(\C#N)C(=O)Nc2nnc(C(C)(C)C)s2)ccc1OCCOc1c(C)cccc1C |
| 750 nM | 99% | – | – | – | COc1cc(/C=C(\C#N)C(=O)Nc2nncs2)ccc1OCc1ccc(C(F)(F)F)cc1C(F)(F)F |
| 440 nM | 105% | – | – | – | COc1cc(/C=C(\C#N)C(=O)Nc2nnc(SC)s2)ccc1OCc1ccc(C(F)(F)F)cc1C(F)(F)F |
| 920 nM and 1500 nM | 109% and 90% | – | – | – | CCc1nnc(NC(=O)/C(C#N)=C/c2ccc(OCc3ccc(F)cc3C(F)(F)F)c(OC)c2)s1 |
| 1400 nM | 103% | – | – | – | COc1cc(/C=C(\C#N)C(=O)Nc2nncs2)ccc1OCCOc1c(C)cccc1C |
| 400 nM and 610 nM and 540 nM | 106% and 104% and 99% | – | – | – | CCc1nnc(NC(=O)/C(C#N)=C/c2ccc(OCc3ccc(C(F)(F)F)cc3C(F)(F)F)c(OC)c2)s1 |
| 2600 nM | 92% | – | – | – | COc1cc(/C=C(\C#N)C(=O)Nc2nnc(SC)s2)ccc1OCCOc1c(C)cccc1C |
| > 10000 nM | 43% | – | – | – | COc1cc(/C=C(\C#N)C(=O)Nc2nnc(C(C)(C)C)s2)ccc1OCc1ccc(C(F)(F)F)cc1C(F)(F)F |
| 1800 nM | 101% | – | – | – | CCc1nnc(NC(=O)/C(C#N)=C/c2ccc(OCc3ccccc3OC(F)(F)F)c(OC)c2)s1 |
| 1800 nM | 90% | – | – | – | CCc1nnc(NC(=O)/C(C#N)=C/c2ccc(OCc3cccc4ccccc34)c(OC)c2)s1 |
| 2200 nM | 57% | – | – | – | CCc1nnc(NC(=O)/C(C#N)=C/c2ccc(OCc3ccccc3Br)c(OC)c2)s1 |
| – | 109% | – | – | – | COc1cc(/C=C(\C#N)C(=O)Nc2nnc(C(F)(F)F)s2)ccc1OCc1ccc(C(F)(F)F)cc1C(F)(F)F |
| 2000 nM | 96% | – | – | – | CCc1nnc(NC(=O)/C(C#N)=C/c2ccc(OCCOc3c(C)cccc3C)c(OC)c2)s1 |
| 800 nM and 1700 nM | – | – | – | – | CCc1nnc(NC(=O)/C(C#N)=C/c2ccc(OCc3cc(F)ccc3C(F)(F)F)c(OC)c2)s1 |
| 1500 nM | 112% | – | – | – | COc1cc(/C=C(\C#N)C(=O)Nc2nnc(C(F)(F)F)s2)ccc1OCCOc1c(C)cccc1C |
| 500 nM | 105% | – | – | – | COc1cc(/C=C(\C#N)C(=O)Nc2nnc(-c3ccccc3)s2)ccc1OCc1ccc(C(F)(F)F)cc1C(F)(F)F |
| – | – | Not Active | – | – | CCc1nnc(NC(=O)/C(C#N)=C/c2ccc(OCc3c(F)cccc3C(F)(F)F)c(OC)c2)s1 |
| 3300 nM | 88% | – | – | – | CCc1nnc(NC(=O)/C(C#N)=C/c2ccc(OCCOc3c(C)cccc3C)c(OC)c2)o1 |
